# Fewer inactive variants are shown than the library holds.
# B1: tRNA (parent)
# chain: GUUCCGUUGGCGUAAUGGUAACGCGUCUCCCUCCUAAGGAGAAGACUGCGGGUUCGAGUCCCGUACGGAACG
# Variants of: B1
# Test: yeast fitness relative to wild type (ratio to wild type); higher = fitter; tRNA-Arg(CCU), competitive growth, 37 C, YPD
# In short: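 Changes in genotype frequencies gave Darwinian fitness relative to wild type. Frequencies were read by 100-nucleotide paired-end sequencing of gene amplicons before and after pooled Saccharomyces cerevisiae strains, carrying tRNA-Arg(CCU) gene variants at the native locus, were competed in YPD at 37°C for 24 hours in six replicates. A genotype was kept only with ≥ 100 starting reads, and estimates < 0.5 were set to 0.5.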
row,Variant,yeast fitness
1,C30G A40U A70U,0.526
2,C30G A42U,0.666
3,C31G C33U U35A,≤ 0.5
4,C31G G44C G52C C60G,≤ 0.5
5,C30G C46A U47G C49A G52A G58C U64G A65G A69G,≤ 0.5
6,C30U U35A A69U,≤ 0.5
7,C31G A36C G41A C49U,≤ 0.5
8,C31G A45U U47A G67A,≤ 0.5
9,C30U G38C U59A,≤ 0.5
10,C31G A45G,0.809
11,C31U A70C,1.05
12,U32G A36U,0.697
13,C31G C61G,0.623
14,C30G A57U C62U,≤ 0.5
15,U32A C33U,0.597
16,U32G A36U U59C,≤ 0.5
17,C31A A37U C49A C55U,≤ 0.5
18,C30G C33G C60G C62U,≤ 0.5
19,C30U C31U G41C A45G C49U C66U A69G,≤ 0.5
20,C31G A36C C49G,≤ 0.5
21,U32A A37G G48A U59C,0.541
22,C30G A42C U59A C60U,0.507
23,C31G U64C G67A,≤ 0.5
24,C31A G38A A65G,0.591

row,Variant,yeast fitness
1,C31G U32C A37U,≤ 0.5
2,U32C A40U C55G A70C,≤ 0.5
3,C31U G41C A43C C60G,≤ 0.5
4,C30U A43C G52A,0.516
5,U32C G56A,1.07
6,C30G G38C G52A C55U,≤ 0.5
7,C30G C46A G56A,0.557
8,C31A A36G A57C,≤ 0.5
9,C31G C46G G58C,0.928
10,C31U U59A,0.771
11,C31A A40C G52A G68C,≤ 0.5
12,C30U G58C G63C,0.57
13,C31G A37C G52C C61A C66U,0.527
14,C31G A37U G39C A42C,≤ 0.5
15,C30U U35A G51A,≤ 0.5
16,C31G A57U G58C,≤ 0.5
17,C31U A37C C55U A65U A70G,≤ 0.5
18,C30U C33A,0.672
19,U32C C46G C62U,0.733
20,C31U A37G A45C,0.618
21,C31A A42G C49G C62U,≤ 0.5
22,C31G C33U A40C,0.6
23,U32C A65U G67A,0.646
24,C31U G48A C55U G63C,0.595

row,Variant,yeast fitness
1,C31G G41A U53C,0.52
2,C31A C55A C61A G63A,0.655
3,C31U A65G,1.11
4,C31G A43G C49U C61A,≤ 0.5
5,U32A C61A A65U,≤ 0.5
6,C31A C33A,0.509
7,U32C A45U C66A,≤ 0.5
8,C30U C46U G52C,≤ 0.5
9,C30U C55U G67U,≤ 0.5
10,C31G A37C C60U,≤ 0.5
11,C31U A40U U59C,0.648
12,C30U G39C G50A,≤ 0.5
13,C30G G44C G51C A69U,≤ 0.5
14,C31A C55G,0.529
15,C31G A43G C49U G68A,0.558
16,C31G C34G A40U,≤ 0.5
17,C31A C49U,0.867
18,C31U G51A,0.892
19,C30U A36G C61G,≤ 0.5
20,C30G G41A A65G,≤ 0.5
21,C31U G39C,0.901
22,C31G A37C G52C C61G C66U,≤ 0.5
23,C30U C34G A40C C49G,≤ 0.5
24,C30U G52C,0.593

row,Variant,yeast fitness
1,C31U G51A G56C G67C,0.526
2,U32C G38C G68C A69C,0.589
3,C30G G38C,0.741
4,C30U C49U U54A,≤ 0.5
5,U32C A42C C46U,0.63
6,C31G G38C A43U,0.538
7,C31A C49A C60U,≤ 0.5
8,C31G U32A A40C,≤ 0.5
9,C30U A45G C61A A65U,≤ 0.5
10,C30U A36C C46U U53A,≤ 0.5
11,U32A C49G C55U A69C,0.546
12,U32A A57U,0.558
13,C30G C31A G63C,0.546
14,C30U G39A A40G U53C G67A,≤ 0.5
15,C31U A57G C66U,0.583
16,U32A A65C,0.887
17,C30U C31U A42U G67A,0.537
18,C30U G38C G63A A70G,≤ 0.5
19,C31U G41U G63A,0.721
20,C31G C46G G50A,0.552
21,C30G G52C A65C,≤ 0.5
22,C31G A42C C55U G68A,0.542
23,C31G C33U A37C,≤ 0.5
24,U32A A42C C61G C66G,0.554

row,Variant,yeast fitness
1,C31G A57U A69C,≤ 0.5
2,C31A G48C C61A A70G,≤ 0.5
3,C30G C33G C34U A42U A57G A65C,≤ 0.5
4,C30U A43G G51C,≤ 0.5
5,C30U C46A A70C,0.82
6,C30G C34A C49G G50A U64A,0.56
7,C31U C34U G38A G44C,≤ 0.5
8,U32C G68U,0.877
9,U32C G68A,0.921
10,C31A A36G,0.78
11,U32A C33G C60A,≤ 0.5
12,C31U C46U G51A,0.968
13,C30U U59G C66U G68A,≤ 0.5
14,C30U U54G U59G,0.655
15,C30A U64G,0.793
16,C30G G41C G68A,≤ 0.5
17,U32C C33A G51C G68A,≤ 0.5
18,C30U A45C A65U,≤ 0.5
19,C31G A40G C46A,0.618
20,C31G A36U A65U,0.517
21,C31U A69C A70U,0.747
22,C31A U64G A69C,≤ 0.5
23,U32C C33U,0.659
24,C30U G38C C62G,≤ 0.5

row,Variant,yeast fitness
1,U32A C49U G68A,≤ 0.5
2,C31G U47G C49G,0.647
3,U32C G58C,0.884
4,C30G C60U A65G,≤ 0.5
5,U32C G48C G56A,≤ 0.5
6,C31A U53G A57G,≤ 0.5
7,C31U G48C U59A G67C A69C,≤ 0.5
8,U32A A36U A70G,≤ 0.5
9,U32G A57C C62G C66G,0.567
10,U32C C60G A65C,0.501
11,C31U U35C A40G A65U,≤ 0.5
12,C31G C34G A45U G63C,≤ 0.5
13,C30G A42U A45G A69U,≤ 0.5
14,C30U G50C U59A,≤ 0.5
15,C30U G58C C66U,0.663
16,C30G U32C,0.708
17,C30U A36U C62G G63A,0.542
18,C30G C33A A36U A65C,0.535
19,C31G G51C C61U,≤ 0.5
20,C30U C62A,0.798
21,C30U C62G,0.855
22,U32A A36U C62U,≤ 0.5
23,C30U A36G G44A C66U,≤ 0.5
24,C30G U47A G50C A65G G68C,≤ 0.5

row,Variant,yeast fitness
1,U32C G38A,0.962
2,C30U C46A G51A,0.608
3,C30U A57G A70U,0.558
4,C31A A43U U54A,≤ 0.5
5,C31A A42G,0.766
6,C31G A45C A65U,≤ 0.5
7,C31U G44A,1.02
8,C31A C49A G56A A65G C66A G68C,≤ 0.5
9,C30G G51C C61G,≤ 0.5
10,C31U U32C U54G C55U C61U,≤ 0.5
11,C31A G39C,0.659
12,C30U A43C A70U,0.556
13,C30U C31U A37G A43G G52A,≤ 0.5
14,C31U A40G G48C A57U U59A A69C,≤ 0.5
15,C31G A57C C62G,0.703
16,U32C C34U U53A G68C,0.537
17,C31G A43U C46G C66U A70U,≤ 0.5
18,U32C A37C G39C,≤ 0.5
19,U32C G48A U53G,≤ 0.5
20,C31A C33G G51C C60G,≤ 0.5
21,C30U A36G G44A,0.638
22,C30U C46A G63C A70G,≤ 0.5
23,C31G G63C A65C,≤ 0.5

# From the RNAGym collection of RNA variant scans (doi:10.1126/science.aae0568)
